High-throughput results from PubChem BioAssay.
In the library only some 3.5% were active in any assay of this set; here they are far more common.
MrgX1 agonist: agonists of human MrgX1 receptor, primary screen, HEK293 cells, Fluo-4 calcium flux | actives 0.44% (n = 310,000) | Mas-related G-protein coupled receptor member X1 (Homo sapiens), Q96LB2 | B-score at 10 µM | Fluo-4 calcium fluorescence, agonist mode; active compounds read high;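 active = calcium response B-score plate-corrected fluorescence ratio at least 3 library SD, with starting fluorescence B-score inside 5 SD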
Target sequence (Q96LB2 whole entry, looked up): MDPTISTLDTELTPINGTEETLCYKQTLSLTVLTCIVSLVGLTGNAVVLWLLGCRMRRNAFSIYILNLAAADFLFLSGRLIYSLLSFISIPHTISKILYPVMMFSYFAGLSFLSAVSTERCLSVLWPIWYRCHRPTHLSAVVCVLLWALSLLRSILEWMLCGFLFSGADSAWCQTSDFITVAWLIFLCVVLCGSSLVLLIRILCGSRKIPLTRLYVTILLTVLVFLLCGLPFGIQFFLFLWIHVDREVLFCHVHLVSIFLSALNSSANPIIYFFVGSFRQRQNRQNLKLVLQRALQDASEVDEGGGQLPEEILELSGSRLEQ
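Material – MrgX1-expressing HEK293 cells · Input – 15,000 cells seeded per well · Dosing – compound as first of three additions · Times – overnight seeding, then 1 h dark dye loading · Measured by – kinetic Fluo-4 NW fluorescence of intracellular calcium · Read-out – B-scored fluorescence response ratio · Benchmarks – positive and negative control wells on each plate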
MrgX1 antagonist: antagonists of human MrgX1 receptor, primary screen, HEK293 cells, Fluo-4 calcium flux; BAM8-22 antagonism; active compounds read low; actives 1.3% (n = 310,000); Mas-related G-protein coupled receptor member X1 (Homo sapiens), Q96LB2; AID 588676, 2011; B-score at 10 µM;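 active = calcium-response B-score plate-corrected more than 3 library SD below zero, starting fluorescence within 5 deviations, no agonist response on first addition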;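 note: peak minus trough fluorescence over baseline after final BAM8-22 challenge near maximal dose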
RGS4 act: RGS4 potentiators or activators, primary screen, cell-based, HEK293 M3R inducible RGS4, calcium flux; carbachol calcium flux Fluo4; active compounds read low; B-score at 10 µM; actives 0.92% (n = 310,000); AID 463111, 2010;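 active = B-score of the integrated calcium signal more than 4 SD below the library mean, with starting fluorescence not abnormally high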;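 note: negative B-score means reduced calcium response which marks RGS4 activation or potentiation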
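System: HEK293 FlpIn-TREx cells, stable M3R, doxycycline-inducible RGS4. Timing: overnight RGS4 induction, 30 min dye load 37 °C, 20 min compound RT. Also added: carbachol, ECmax concentration. Measured by: Fluo4 fluorescence kinetic imaging of calcium. Evaluation: integrated calcium ratio converted to B score.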
MrgX1 allo act: positive allosteric modulators of MrgX1, primary screen, HEK293 cells, Fluo-4 calcium flux. FDSS; active compounds read high. B-score at 10 µM. actives 0.63% (n = 310,000). AID 588675, 2011;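 active = plate-corrected calcium response at least 3 library SD above typical, normal starting fluorescence, not activating the receptor alone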;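 note: compound read alongside a low EC10 to EC30 dose of BAM8-22 agonist; peak minus trough fluorescence over baseline measured at the second addition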
RGS4 block: RGS4 inhibitors, primary screen, cell-based, HEK293 M3R inducible RGS4, calcium flux; Regulator of G-protein signaling 4 (Homo sapiens), P49798; Fluo-4 calcium flux; active compounds read high; triggered by carbachol at its EC20; B-score at 10 µM; actives 0.45% (n = 310,000);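 active = B-score, a plate-corrected calcium signal, over three deviations above library mean, with baseline fluorescence within five deviations of library mean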;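 note: RGS4 expression induced by doxycycline in cells with stable M3 receptor; B-score is computed from the integrated fluorescence ratio over baseline after carbachol; higher B-score means a larger calcium signal and so more RGS4 inhibition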
Active calls of the source: *.

Results for CC1CCN(C(=O)C2CCCN2S(=O)(=O)c2ccc(Cl)cc2)CC1 (configuration not stated) ?
MrgX1 agonist: inactive; MrgX1 antagonist: inactive; RGS4 act: inactive; MrgX1 allo act: inactive; RGS4 block: inactive

What do the screens show for `CC1CCN(c2cc(N)c(Cl)cc2[N+](=O)[O-])CC1`?
MrgX1 agonist: inactive; MrgX1 antagonist: inactive; RGS4 act: inactive; MrgX1 allo act: 7.3*; RGS4 block: inactive

What do the screens show for `Cc1cccc(OCCCC(=O)NNC(=O)CCN2CCN(c3ccccc3)CC2)c1`?
MrgX1 agonist: inactive; MrgX1 antagonist: inactive; RGS4 act: inactive; MrgX1 allo act: inactive; RGS4 block: inactive

What do the screens show for `C=CCNC(=O)NC(=O)CSc1nnc(C(F)(F)F)n1C`?
MrgX1 agonist: inactive; MrgX1 antagonist: inactive; RGS4 act: inactive; MrgX1 allo act: inactive; RGS4 block: inactive

Results for O=[N+]([O-])c1c(Nc2ccccc2O)cc(Cl)c2nonc12 ?
MrgX1 agonist: inactive; MrgX1 antagonist: -12*; RGS4 act: inactive; MrgX1 allo act: inactive; RGS4 block: inactive

What do the screens show for `Cc1cc(C)cc(NC(=O)C(OC(=O)c2ccc([N+](=O)[O-])o2)c2ccccc2)c1` (configuration not stated)?
MrgX1 agonist: inactive; MrgX1 antagonist: -6.6*; RGS4 act: inactive; MrgX1 allo act: inactive; RGS4 block: inactive

Results for CC(C)CC(NC(=O)c1ccccc1)C(=O)N/N=C/c1ccco1 (configuration not stated) ?
MrgX1 agonist: 30*; MrgX1 antagonist: inactive; RGS4 act: inactive; MrgX1 allo act: inactive; RGS4 block: inactive

What do the screens show for `CCC1=NN2C(=N)/C(=C\c3cccn3-c3ccc(Cl)cc3)C(=O)N=C2S1`?
MrgX1 agonist: inactive; MrgX1 antagonist: inactive; RGS4 act: inactive; MrgX1 allo act: 8.1*; RGS4 block: inactive

How did O=C(c1cccc([N+](=O)[O-])c1)N1CC2C3C=CC(C3)C2C1 (configuration not stated) do in these assays?
MrgX1 agonist: inactive; MrgX1 antagonist: inactive; RGS4 act: inactive; MrgX1 allo act: inactive; RGS4 block: inactive

Results for COc1cccc(CN2C(=NC(=O)C3CC3)SC3CS(=O)(=O)CC32)c1 (configuration not stated) ?
MrgX1 agonist: inactive; MrgX1 antagonist: inactive; RGS4 act: inactive; MrgX1 allo act: inactive; RGS4 block: inactive

How did COc1ccc(N2CC(O)(c3ccc(OC(F)F)cc3)[N+]3=C2CCCC3)cc1 (configuration not stated) do in these assays?
MrgX1 agonist: inactive; MrgX1 antagonist: inactive; RGS4 act: -8.3*; MrgX1 allo act: inactive; RGS4 block: inactive

How did COc1ccc(Nc2nnc(SCc3cc([N+](=O)[O-])cc4c3OCOC4)s2)cc1 do in these assays?
MrgX1 agonist: inactive; MrgX1 antagonist: -4.6*; RGS4 act: inactive; MrgX1 allo act: inactive; RGS4 block: inactive

Results for CCCCc1n(CC(=O)c2ccc(Cl)cc2)c2ccccc2[n+]1C ?
MrgX1 agonist: inactive; MrgX1 antagonist: inactive; RGS4 act: inactive; MrgX1 allo act: inactive; RGS4 block: inactive
